Here are results for 35 molecules from ChEMBL document CHEMBL2439987, “TRPV1 antagonist with high analgesic efficacy: 2-Thio pyridine C-region analogues of 2-(3-fluoro-4-methylsulfonylaminophenyl)propanamides” (Bioorg Med Chem, 2013).

pIC50, pKi: −log10 of the molar value. Active and inactive are the calls of the source. The rule behind the calls is not given here. Bounds are passed on as bounds.

For test [1], the target named is T1, Transient receptor potential cation channel subfamily V member 1 (Homo sapiens, UniProt Q8NER1). Nature of the test: Antagonist activity at human TRPV1 expressed in CHOK1 cells assessed as inhibition of pH-induced activity by FLIPR assay. It counts as cell-based, CHO-K1. Conditions: for inhibition: CHO-K1.
Test [2] deals with T1, Transient receptor potential cation channel subfamily V member 1. The experiment in a line: Antagonist activity at human TRPV1 expressed in CHOK1 cells assessed as inhibition of capsaicin-induced activity by FLIPR assay. The format is cell-based, CHO-K1. Conditions: for pKi: read-out: Ki; for Ki: cho-k1.
Test [3] shares this target. The experiment in a line: Antagonist activity at human TRPV1 expressed in CHOK1 cells assessed as inhibition of N-arachidonoyl dopamine-induced activity after 5 mins by FLIPR assay.
Test [4] deals with Rattus norvegicus. The experiment in a line: Analgesic activity in CCI-induced Sprague-Dawley rat neuropathic pain model assessed as reduction in paw withdrawal measured 45 mins after po administration. It counts as functional. In outline: (§1)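 Chronic constriction injury (Bennett model) of neuropathic pain in rats, read out as cold allodynia. Compound given orally and compared with vehicle. Effect expressed as % maximal possible effect (MPE), with n = 10 per group, mean ± SEM, and p < 0.05 versus vehicle. ED50 taken from the dose–response.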

The subject of test [5] is Rattus norvegicus. The experiment in a line: Analgesic activity in CCI-induced Sprague-Dawley rat neuropathic pain model assessed as reduction in paw withdrawal at 10 mg/kg, po measured 45 mins post compound administration relative to control. The format is functional. The gist of the method:
as §1

For test [6], the target named is T1, Transient receptor potential cation channel subfamily V member 1. Nature of the test: Antagonist activity at human TRPV1 expressed in CHOK1 cells assessed as inhibition of 45 degC heat-induced activity after 5 mins by FLIPR assay. It counts as cell-based, CHO-K1.
Test [7] relates to Mus musculus. The experiment in a line: Inhibition of capsaicin-induced hypothermia in NMRI mouse at 0.3 mg/kg, po administered 15 mins prior challenge measured at 30 mins post-challenge. It counts as functional, organism-based. Set-up: dose 0.3 mg/kg.

T1 sequence (Q8NER1 whole entry): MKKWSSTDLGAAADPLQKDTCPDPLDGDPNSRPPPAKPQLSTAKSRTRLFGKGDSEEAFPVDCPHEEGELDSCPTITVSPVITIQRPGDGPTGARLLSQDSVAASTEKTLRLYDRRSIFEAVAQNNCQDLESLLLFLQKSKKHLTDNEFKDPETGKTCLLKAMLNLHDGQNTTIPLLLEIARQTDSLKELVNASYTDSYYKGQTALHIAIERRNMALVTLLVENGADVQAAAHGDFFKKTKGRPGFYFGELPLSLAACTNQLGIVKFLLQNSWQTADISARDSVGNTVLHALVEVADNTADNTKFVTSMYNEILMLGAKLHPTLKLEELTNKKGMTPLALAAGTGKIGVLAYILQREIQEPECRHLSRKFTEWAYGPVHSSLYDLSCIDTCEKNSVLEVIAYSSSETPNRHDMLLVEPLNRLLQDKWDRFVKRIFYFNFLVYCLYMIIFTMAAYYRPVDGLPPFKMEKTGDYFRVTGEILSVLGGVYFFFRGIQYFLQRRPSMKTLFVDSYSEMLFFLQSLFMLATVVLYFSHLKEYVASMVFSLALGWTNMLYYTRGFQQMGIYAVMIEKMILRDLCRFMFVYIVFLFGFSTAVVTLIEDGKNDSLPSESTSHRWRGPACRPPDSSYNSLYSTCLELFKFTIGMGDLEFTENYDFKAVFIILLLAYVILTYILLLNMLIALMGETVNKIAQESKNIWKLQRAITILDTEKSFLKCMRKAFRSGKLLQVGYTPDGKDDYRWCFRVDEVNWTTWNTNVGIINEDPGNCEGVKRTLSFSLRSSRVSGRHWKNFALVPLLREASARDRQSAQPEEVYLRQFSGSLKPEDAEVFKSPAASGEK

On to `CC(C(=O)NCc1ccc(C(F)(F)F)nc1SCC1CCCCC1)c1ccc(NS(C)(=O)=O)c(F)c1` (centres undefined), for which, in test [1], the pIC50 was 6.60. In addition, in test [2], the negative logarithm of the Ki (pKi) is 8.64.
On the same counts, the results for `CC(C(=O)NCc1ccc(C(F)(F)F)nc1SCCCBr)c1ccc(NS(C)(=O)=O)c(F)c1` (centres undefined) are 7.17 and 8.15.
Turning to `CC(C(=O)NCc1ccc(C(F)(F)F)nc1SCC(F)(F)F)c1ccc(NS(C)(=O)=O)c(F)c1` (centres undefined), the inhibition entry in test [1] was “inactive”. In addition, the pKi in test [2] is 8.37.
Take `CC(C(=O)NCc1ccc(C(F)(F)F)nc1SC1CCC(C(C)(C)C)CC1)c1ccc(NS(C)(=O)=O)c(F)c1` (centres undefined): the pIC50 in test [1] is 7.05. Moreover, the negative-log Ki (pKi) in test [2] was 8.59.
Take `CC(C(=O)NCc1ccc(C(F)(F)F)nc1SCCC(=O)N1CCCC1)c1ccc(NS(C)(=O)=O)c(F)c1` (centres undefined): in test [1], the inhibition result was “inactive”. Moreover, in test [2], the negative-log Ki (pKi) was 7.07.
On to `COC(=O)CCSc1nc(C(F)(F)F)ccc1CNC(=O)C(C)c1ccc(NS(C)(=O)=O)c(F)c1` (centres undefined), for which, in test [1], the pIC50 was 5.96. Also, in test [2], the negative-log Ki (pKi) is 7.32.
For `CC(C(=O)NCc1ccc(C(F)(F)F)nc1SC1CCCCC1)c1ccc(NS(C)(=O)=O)c(F)c1` (centres undefined), the inhibition entry in test [1] is “inactive”.
With `CC(C(=O)NCc1ccc(C(F)(F)F)nc1SCc1cccc(C(F)(F)F)c1)c1ccc(NS(C)(=O)=O)c(F)c1` (centres undefined), the pIC50 in test [1] was 7.15. The pKi in test [2] is 8.41.
With `CCCCCSc1nc(C(F)(F)F)ccc1CNC(=O)C(C)c1ccc(NS(C)(=O)=O)c(F)c1` (centres undefined), in test [1], the pIC50 was 7.02. In addition, the negative-log Ki (pKi) in test [2] is 8.60.
Taken in the same sequence, the figures for `COc1ccc(CSc2nc(C(F)(F)F)ccc2CNC(=O)C(C)c2ccc(NS(C)(=O)=O)c(F)c2)cc1` (centres undefined) were 6.55 and 8.64.
`CC(C(=O)NCc1ccc(C(F)(F)F)nc1SCc1cccs1)c1ccc(NS(C)(=O)=O)c(F)c1` (centres undefined): in test [1], the inhibition result is “inactive”. Also, the negative logarithm of the Ki (pKi) in test [2] is 7.82.
In the case of `CC1CCC(Sc2nc(C(F)(F)F)ccc2CNC(=O)C(C)c2ccc(NS(C)(=O)=O)c(F)c2)CC1` (centres undefined), in test [1], the pIC50 is 6.74. In addition, in test [2], the pKi was 9.30.
As for `CC1CCN(CCCSc2nc(C(F)(F)F)ccc2CNC(=O)C(C)c2ccc(NS(C)(=O)=O)c(F)c2)CC1` (centres undefined), the pIC50 in test [1] was 6.66. Besides, the negative-log Ki (pKi) in test [2] is 8.54.
On the same counts, the results for `CC(C(=O)NCc1ccc(C(F)(F)F)nc1SCCc1ccccc1)c1ccc(NS(C)(=O)=O)c(F)c1` (centres undefined) are 6.95 and 8.72.
For `CCC1CCC(Sc2nc(C(F)(F)F)ccc2CNC(=O)C(C)c2ccc(NS(C)(=O)=O)c(F)c2)CC1` (centres undefined), the inhibition result in test [1] is “inactive”. Moreover, in test [2], the pKi was 9.00.
For the molecule `CCCCCCSc1nc(C(F)(F)F)ccc1CNC(=O)C(C)c1ccc(NS(C)(=O)=O)c(F)c1` (centres undefined), in test [1], the pIC50 was 6.14. Also, in test [2], the pKi is 8.25.
On the same counts, the results for `CC(C(=O)NCc1ccc(C(F)(F)F)nc1SCCCN(C)C)c1ccc(NS(C)(=O)=O)c(F)c1` (centres undefined) are 5.82 and 7.56.
Regarding `CC(C(=O)NCc1ccc(C(F)(F)F)nc1SCc1ccco1)c1ccc(NS(C)(=O)=O)c(F)c1` (centres undefined), in test [1], the inhibition result was “inactive”. In addition, in test [2], the negative-log Ki (pKi) is 7.84.
For `CC(C(=O)NCc1ccc(C(F)(F)F)nc1SCc1ccccc1Cl)c1ccc(NS(C)(=O)=O)c(F)c1` (centres undefined), the pIC50 in test [1] was 6.21. Further, in test [2], the negative logarithm of the Ki (pKi) was 8.31.
In the case of `CC(C(=O)NCc1ccc(C(F)(F)F)nc1SCCCN1CCOCC1)c1ccc(NS(C)(=O)=O)c(F)c1` (centres undefined), the inhibition result in test [1] is “inactive”. The Ki result in test [2] is “Not Active”.
Turning to `CC(C(=O)NCc1ccc(C(F)(F)F)nc1SC1CCCCC1C)c1ccc(NS(C)(=O)=O)c(F)c1` (centres undefined), in test [1], the inhibition entry was “inactive”. For the same molecule, the pKi in test [2] was 8.72.
For `Cc1ccc(CSc2nc(C(F)(F)F)ccc2CNC(=O)C(C)c2ccc(NS(C)(=O)=O)c(F)c2)cc1` (centres undefined), the negative-log IC50 (pIC50) in test [1] is 6.12. The pKi in test [2] was 8.49.
Turning to `CC(C(=O)NCc1ccc(C(F)(F)F)nc1SCCCO)c1ccc(NS(C)(=O)=O)c(F)c1` (centres undefined), in test [2], the Ki result is recorded as “Not Active”.
Consider `C[C@H](C(=O)NCc1ccc(C(F)(F)F)nc1SC1CCCCC1)c1ccc(NS(C)(=O)=O)c(F)c1`, for which the pKi is 10.30 in test [3] and 9.40 in test [2]. For the same molecule, the Activity result in test [4] is “Dose-dependent effect”. Also, the ED50 in test [4] (0.75 h) worked out at 0.19 mg/kg. For the same molecule, the “%max” value in test [5] worked out at 75%. For the same molecule, the negative logarithm of the IC50 (pIC50) is less than 6.00 in test [1] and 7.65 in test [6]. The inhibition entry in test [7] was “Active”.
As for `CC(C(=O)NCc1ccc(C(F)(F)F)nc1[S+]([O-])C1CCCCC1)c1ccc(NS(C)(=O)=O)c(F)c1` (centres undefined), in test [1], the inhibition entry is “inactive”. In test [2], the Ki result is on record as “Not Active”.
Turning to `CC(C(=O)NCc1ccc(C(F)(F)F)nc1SCc1ccc(Cl)cc1)c1ccc(NS(C)(=O)=O)c(F)c1` (centres undefined), the pIC50 in test [1] was 6.17. Also, the negative-log Ki (pKi) in test [2] is 8.06.
As to `CC(C(=O)NCc1ccc(C(F)(F)F)nc1SCCC(=O)O)c1ccc(NS(C)(=O)=O)c(F)c1` (centres undefined), the inhibition result in test [1] was “inactive”. Besides, the Ki entry in test [2] is “Not Active”.
`CC(C(=O)NCc1ccc(C(F)(F)F)nc1SC1CCCC1)c1ccc(NS(C)(=O)=O)c(F)c1` (centres undefined): in test [1], the inhibition entry was “inactive”. In test [2], the pKi is 8.92.
Regarding `CC(C(=O)NCc1ccc(C(F)(F)F)nc1S(=O)(=O)C1CCCCC1)c1ccc(NS(C)(=O)=O)c(F)c1` (centres undefined), the inhibition result in test [1] is “inactive”. Further, the Ki entry in test [2] is reported as “Not Active”.
Take `C[C@@H](C(=O)NCc1ccc(C(F)(F)F)nc1SC1CCCCC1)c1ccc(NS(C)(=O)=O)c(F)c1`: the inhibition entry in test [1] was “inactive”. For the same molecule, the pKi in test [2] is 7.36.
For `CC(C(=O)NCc1ccc(C(F)(F)F)nc1SCCCN1CCCC1)c1ccc(NS(C)(=O)=O)c(F)c1` (centres undefined), in test [1], the pIC50 was 6.51. Further, in test [2], the negative logarithm of the Ki (pKi) was 8.48.
Taken in the same sequence, the figures for `CC(C(=O)NCc1ccc(C(F)(F)F)nc1SCCOc1ccccc1)c1ccc(NS(C)(=O)=O)c(F)c1` (centres undefined) were 6.93 and 8.64.
As to `CC(C)CCSc1nc(C(F)(F)F)ccc1CNC(=O)C(C)c1ccc(NS(C)(=O)=O)c(F)c1` (centres undefined), the pIC50 in test [1] was 7.09. For the same molecule, the pKi in test [2] was 9.15.
On the same counts, the results for `C[C@H](C(=O)NCc1ccc(C(C)(C)C)cc1)c1ccc(NS(C)(=O)=O)c(F)c1` are 5.89 and 7.55.
As for `CC(C(=O)NCc1ccc(C(F)(F)F)nc1SCCCN1CCCCC1)c1ccc(NS(C)(=O)=O)c(F)c1` (centres undefined), the pIC50 in test [1] is 6.60. Besides, the negative logarithm of the Ki (pKi) in test [2] was 8.52.

As a reminder, the pIC50 is the IC50 on a negative log10 scale, so that one unit is a factor of ten. One may read the pKi as the Ki on a negative log10 scale, so that one unit is a factor of ten. By ED50 is commonly meant the dose that gives a 50% effect, or the effect in half of the subjects.
